CSN deneddyl inh – blocks human CSN-mediated cullin deneddylation; Purified CSN, SCF-Nedd8-OG deneddylation, fluorescence polarization; Q92905; AID 651999; hit rate 0.38% among 360,000; inhibition, % at 12.5 µM;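 active = pattern-corrected inhibition above about 35%, with an unprinted fluorescence ratio check between 0.5 and 1.5, limit read from the data, passing the limit was not always enough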;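 also: 0% = enzyme with substrate and 100% = substrate without enzyme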
Target sequence (Q92905 whole entry, looked up, one chain of several): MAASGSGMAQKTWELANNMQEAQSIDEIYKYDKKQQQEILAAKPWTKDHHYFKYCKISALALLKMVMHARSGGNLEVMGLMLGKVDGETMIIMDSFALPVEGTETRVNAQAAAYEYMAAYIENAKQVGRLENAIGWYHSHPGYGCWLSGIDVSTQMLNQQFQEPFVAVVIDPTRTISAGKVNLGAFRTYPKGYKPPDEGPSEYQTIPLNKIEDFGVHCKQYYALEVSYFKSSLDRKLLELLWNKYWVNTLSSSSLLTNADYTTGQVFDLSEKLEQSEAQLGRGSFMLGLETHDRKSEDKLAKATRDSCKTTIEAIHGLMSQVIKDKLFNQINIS
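test system = HEK293T-derived human Csn5 enzyme | amount = 0.24 nM Csn5 enzyme, final concentration | medium = Tris/NaCl/DTT buffer, pH 7.5 | schedule = 90 min reaction at room temperature | signal = FP | evaluation = inhibition of Csn5 cleavage, % | compound dosing = single dose of 12.5 µM compound with 0.25% DMSO | probe or stimulus = 10 nM SCFSkp2-Nedd8OG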
LMPTP block – blocks human LMPTP phosphatase; recombinant LMPTP-A, OMFP fluorogenic substrate, fluorescence intensity; inhibition, % at 20 µM; hit rate 0.22% among 360,000; AID 651560; P24666;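 active = compounds that cut the enzyme signal by at least half of the control window in the single-dose screen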;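 also: plate controls were DMSO wells with enzyme plus substrate for no effect and substrate without enzyme for full effect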
Target sequence (P24666 whole entry, looked up): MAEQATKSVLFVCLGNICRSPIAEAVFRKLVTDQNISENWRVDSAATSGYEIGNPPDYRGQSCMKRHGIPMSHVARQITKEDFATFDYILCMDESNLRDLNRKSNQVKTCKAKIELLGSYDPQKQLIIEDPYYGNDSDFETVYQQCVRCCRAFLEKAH
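Assay system: LMPTP-A phosphatase enzyme | Input: 0.625 nM enzyme | Also added: Fluorogenic phosphatase substrate OMFP at 400 µM final | Compound dosing: One test concentration per compound, 20 µM, with 3% DMSO overall | Schedule: 50 min enzyme reaction at room temperature, protected from light | Signal: Fluorescence intensity | Benchmarks: no-enzyme and uninhibited controls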
DNMT1 block – DNMT1 (human) enzyme inhibition. P26358. DNMT1 molecular beacon, Hinp1I cleavage, fluorescence. inhibition (reported as % activation of signal), % at 10 µM. hit rate 0.83% among 360,000. AID 588458; in the data active = inhibition above about 50%
STEP inh – blocks human striatal-enriched tyrosine phosphatase. P54829. recombinant STEP, OMFP fluorogenic substrate, fluorescence. inhibition, % at 20 µM. hit rate 0.25% among 360,000;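 active = inhibition at 20 µM, scaled per plate between control wells, above about 37%, limit read from the data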;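 also: 0% = DMSO with enzyme and substrate and 100% = substrate only without enzyme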
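Assay system: isolated STEP enzyme. Buffer or medium: pH 6.0 Bis-Tris with DTT and Tween 20. Also added: fluorogenic phosphatase substrate OMFP at 25 µM final. Dosing: 20 µM, 1% DMSO. Timing: 20 min reaction, room temperature, in the dark. Measured by: fluorescence intensity, excitation 480 nm, emission 540 nm. Evaluation: normalized % inhibition.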
Scp1 inh – inhibitors of human Scp-1 phosphatase. Q9GZU7. hit rate 0.88% among 340,000. Recombinant Scp1, phosphopeptide, malachite green phosphate absorbance. AID 493091. inhibition, % at 20 µM;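 active = inhibition above about 50% at 20 µM, limit read from the data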;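 also: plate controls were DMSO wells with enzyme for no effect and wells lacking enzyme for full effect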
Target sequence (Q9GZU7 76-261 limits assumed): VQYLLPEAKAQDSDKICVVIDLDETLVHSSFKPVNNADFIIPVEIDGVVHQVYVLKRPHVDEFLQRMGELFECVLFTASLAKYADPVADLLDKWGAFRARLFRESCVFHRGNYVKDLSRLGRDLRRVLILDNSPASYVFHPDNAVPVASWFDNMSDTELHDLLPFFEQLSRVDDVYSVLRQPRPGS
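Material: truncated SCP-1 phosphatase (76-261aa) / Buffer or medium: 50 mM Tris acetate pH 5.5, 0.005% Tween-20, 10 mM MgCl2 / Compound dosing: one concentration, 20 µM, with 1.0% DMSO / Incubation: 45 min room-temperature reaction, 5 min colour, 30 min stabiliser / Detection: colorimetric free-phosphate detection, absorbance 630 nm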
SUMO1-SIM PPI – alters human SUMO1 binding to SIM partners; SUMO1 binding to a labelled peptide, TR-FRET, 1 h; inhibition, % at 20 µM; hit rate 0.33% among 360,000; AID 602429; P63165; in the data active = inhibition above about 37%
DNMT1 inh conf – DNMT1 inhibition confirmation, single concentration; shares compounds with DNMT1 block; DNMT1 molecular beacon HinP1I cleavage, fluorescence; inhibition, % at 10 µM; hit rate 8% among 2,300;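 active = average inhibition of at least 30% in the single-concentration confirmation test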
Beacon interf – counter-screen for DNMT1 inhibitors: spectral interference | shares compounds with DNMT1 block | DNMT1 molecular beacon spectral interference counterscreen, fluorescence 485/520 | activation (fluorescence interference), % at 10 µM | hit rate 1% among 2,300;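 active = activation of at least 30% at 10 µM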;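 also: DNMT1 catalytic domain with a HinP1I cleavage step and a FAM/dabcyl DNA beacon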
* = called active by the depositor; . = no result shown; ! = not confirmed by another sample. Only some compounds are listed: those with a hit (about 2% of all), similar ones and a draw of the others.

SMILES	CSN deneddyl inh	LMPTP block	DNMT1 block	STEP inh	Scp1 inh	SUMO1-SIM PPI	DNMT1 inh conf	Beacon interf
CSc1ccccc1NC(=O)c1cc(-c2cccnc2)nc2ccc(Br)cc12	19	4	56*	7	4	10	0	-5
Cc1cc(OC(C(=O)O)c2ccccc2)c2c(C)c(Cc3ccccc3)c(=O)oc2c1 (stereo not drawn)	6	0	88*	4	-5	-2	2	6
O=C(CCCN1C(=O)/C(=C\c2ccco2)SC1=S)Nc1ccc2ccccc2c1	19	8	-7	1	-4	6	.	.
Nc1ccc2nc(CCCCc3nc4ccccc4[nH]3)[nH]c2c1	-3	10	-7	0	-4	3	.	.
Cc1ccc(S(=O)(=O)Nc2cc(Cl)ccc2-n2cncn2)cc1	-4	-2	0	-5	-2	5	.	.
CC1(C(=O)NS(=O)(=O)c2ccc3c(c2)CCO3)CCN1C(=O)COc1ccc(Cl)cc1 (stereo not drawn)	-3	-3	85*	-2	.	2	4	6
COc1cc2c(cc1OC)C(c1ccc([N+](=O)[O-])cc1)NC(=O)C2 (stereo not drawn)	4	0	1	0	2	-19	.	.
CCc1nnc(NC(=O)c2oc3cc(C)c(C)cc3c2C)s1	1	-1	53*	1	-2	-3	1	-1
COc1cc(OC)cc(-c2c(-c3cccs3)c3cc(-c4ccc(OCc5ccccc5)cc4)ccc3n2C)c1	1	0	52*	4	-11	-7	0	-1
COc1ccc2sc3c(=O)[nH]c4ccccc4c3c2c1	3	1	58*	3	-5	7	5	4
C#CCOCCOCCOCCNc1nc(N2CCN(C(=O)CCCCCCCCCCNC(=O)Cn3cc(CCCCCN)nn3)CC2)nc(N2CCN(C(=O)CCCCCCCCCCNC(=O)[C@@H](CCC(=O)O)n3cc(CCCCCN)nn3)CC2)n1	4	-7	-58	2	14	-151	.	.
O=C(COc1ccccc1[N+](=O)[O-])Nc1ccc(NC(=O)c2cc3ccccc3o2)cc1	17	20	59*	13	29	35	2	-4
O=[N+]([O-])c1ccc(Cl)cc1Sc1nc2ccccc2o1	4	3	7	3	-10	-26	.	.
Cc1ccc(-c2nc3ncccc3o2)cc1NC(=O)c1cc2ccccc2o1	-1	-2	-1	-3	15	15	.	.
CCCCC(=O)Nc1nc(C)c(-c2csc(Nc3cc(Cl)ccc3OC)n2)s1	1	3	-16	-4	4	22	.	.
COc1cc(-c2cc3nc(NCc4cccc(Cl)c4)ccn3n2)cc(OC)c1OC	1	3	-24	-4	.	10	.	.
CC1=NOC(=O)/C1=C/c1ccc(-c2ccc(Cl)cc2)o1	20	4	43	5	.	20	.	.
COc1cccc(C(=O)Nc2sc(C(C)C)cc2C(N)=O)c1OC	0	3	-12	-3	-12	0	.	.
Cc1sc(NC(=O)c2cc(-c3ccc(Cl)cc3)nc3ccccc23)c(C(N)=O)c1C	7	14	61*	3	2	0	0	-7
COc1ccc(N2CCN(S(=O)(=O)c3ccc(-c4cnc(C5CC5)o4)cc3)CC2)cc1	2	3	74*	8	14	3	4	4
CCCCCCc1cc2cc(C(=O)Nc3ccccc3OC)c(=O)oc2cc1O	0	-3	34	-5	-4	2	.	.
COc1ccc(CN2CCNC(=O)C2CC(=O)N(C)C2CCCCC2)cc1OC (stereo not drawn)	-1	-1	-2	2	.	-3	.	.
CCOCCn1c(C)c(C(=O)OCC)c2cc(O)c3ccccc3c21	2	2	-8	-1	-10	4	.	.
COc1ccc(NC(=O)CC2Nc3cc(C)c(C)cc3NC2=O)c([N+](=O)[O-])c1 (stereo not drawn)	4	3	59*	4	4	-21	1	2
CC1CCC(NC(=O)c2ccc3c(c2)S(=O)(=O)c2ccccc2C3=O)CC1 (stereo not drawn)	-5	1	0	3	4	-19	.	.
SMILES	CSN deneddyl inh	LMPTP block	DNMT1 block	STEP inh	Scp1 inh	SUMO1-SIM PPI	DNMT1 inh conf	Beacon interf
CN(C)C(=O)c1cccc(-c2cnc3c(NC=O)cc(-c4ccccc4Cl)cn23)c1	4	1	-5	2	.	-4	.	.
O=C1NC(=O)/C(=C/c2ccco2)N1	-3	-1	5	-2	-6	-16	.	.
Cc1c(C)c2cc(Cl)c(OCC(=O)Nc3ccccn3)cc2oc1=O	16	-1	65*	-2	.	71*	3	4
C[C@H]1c2cccc(O)c2C(O)=C2C(=O)C3(O)C(O)=C(C(N)=O)C(=O)[C@@H](N(C)C)[C@@H]3[C@@H](O)[C@@H]21 (stereo partly drawn)	-3	1	-2	-2	-14	1	.	.
COC(=O)N1CCN(c2ccc(C(C)=O)cc2)CC1	5	2	-4	-2	-6	0	.	.
CCC(C)NC(=O)COC(=O)c1ccccc1OCC(=O)Nc1ccc(Br)cc1 (stereo not drawn)	-3	-2	51*	-1	-5	-5	1	0
O=C(CSc1ccc(Cl)cc1)OCC(=O)N1CCN(c2ccccc2)CC1	1	0	-1	1	-3	0	.	.
CCC(=O)N1CCc2nc(-c3ccccc3)sc2C1	4	-3	1	0	-3	-13	.	.
Cc1nnc(NC(=O)CSc2ccc(-c3ccco3)nn2)s1	9	9	53*	12	17	24	0	2
CN(C(=O)COc1ncnc2ccccc12)C1CCCCC1	-6	-1	3	1	0	-6	.	.
Cc1ccc(NC(=O)CSc2nc3ccccc3c3nc4ccccc4n23)cc1	-3	0	52*	0	3	2	2	-6
COc1cccc(CN(C)C(=O)Cc2ccc(OC)c(S(=O)(=O)N3CCOCC3)c2)c1	-2	-1	6	-3	-7	-1	.	.
CCCCn1c(NC(=O)CC)c(C#N)c2nc3ccccc3nc21	0	0	74*	28	11	-18	1	2
CC1(C)C2CC[C@]3(C)C(CC=C4[C@@H]5C[C@@](C)(CO)[C@@H](O)C[C@]5(C(=O)O)CC[C@]43C)[C@@]2(C)CC[C@@H]1O (stereo partly drawn)	-1	1	-2	-1	10	0	.	.
O=C(Nc1ccccc1)Nc1nnc(/C=C/c2ccccc2Cl)s1	-1	0	89*	2	-12	0	1	1
O=Cc1cccc(OCc2cn(CC(=O)c3ccc(O)cc3)nn2)c1	4	-1	58*	2	.	4	4	-4

Assay outcomes (PubChem)
